For four compounds, IC50 and Activity results are on record in ChEMBL document CHEMBL3091326, “Design, synthesis, and evaluation of curcumin-derived arylheptanoids for glioblastoma and neuroblastoma cytotoxicity” (Bioorg Med Chem Lett, 2013).

A short description of series [1]: Cytotoxicity against human U87MG cells after 5 days by methylene blue staining assay. Type of series: functional, cell-based, U-87MG ATCC. Particulars: U-87 MG, 120 h. The gist of the method: (§1)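 Cells exposed in triplicate to vehicle or increasing compound concentrations; survival read 5 days post-exposure. Cell mass quantified by methylene blue staining, dye solubilized in 0.1N HCl, absorbance at 610nm. Mean and standard deviation; significance vs media control by Dunnett's multiple comparisons test. IC50 derived from dose-response data.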

A further series deals with SK-N-SH. Put plainly: Cytotoxicity against human SK-N-SH cells after 5 days by methylene blue staining assay. In kind it is functional, cell-based. Particulars: 120 h. The gist of the method: as §1
Another series relates to SK-N-FI. Put plainly: Cytotoxicity against human SK-N-FI cells after 5 days by methylene blue staining assay. In kind it is functional, cell-based. Particulars: 120 h. The method, boiled down: as §1
A short description of series [2]: Cytotoxicity against p53-knockdown human U87MG cells after 5 days by methylene blue staining assay. Type of series: functional, cell-based, U-87MG ATCC. To be noted: U-87 MG, 120 h. The method, boiled down: as §1
A short description of series [3]: Cytotoxicity against human CD34-positive blood stem/progenitor cells at 0.3 to 30 uM after 10 to 14 days by inverted light microscopic analysis. In kind it is cell-based. The gist of the method:
(§2)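 Human CD34+ progenitor cells isolated from umbilical cord blood, treated in triplicate at 0.3, 3.0 and 30 µM in colony-forming unit assays. Progenitor cell (colony) frequency determined after 14 days; compared against control.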

Series [4] is described as follows: Cytotoxicity against human U87MG cells expressing sh-GFP after 5 days by methylene blue staining assay. Particulars: U-87 MG, 120 h. Type of series: functional, cell-based, U-87MG ATCC. The method, boiled down: as §1
Series [5] can be described thus: Cytotoxicity against human CD34-positive blood stem/progenitor cells at 30 uM after 10 to 14 days by inverted light microscopic analysis relative to control. In kind it is cell-based. The gist of the method:
as §2

In the case of `COc1cc(/C=C/C(=O)CC(=O)/C=C/c2ccc(O)c(OC)c2)ccc1O` [CURCUMIN], the IC50 is 8.1 µM in series [1], 6.4 µM with SK-N-SH and 11.3 µM in the series with SK-N-FI.

For `COc1cc(OC)c(C(C#CCCc2ccc(O[Si](C)(C)C(C)(C)C)cc2)CC(=O)c2ccc(O)cc2)c(OC)c1` (centres undefined), the IC50 was 7.5 µM in series [1]; 7 µM in series [2]; 18.1 µM with SK-N-SH; 31.1 µM in the series on SK-N-FI; 7 µM in series [4]. In addition, the Activity result in series [3] is recorded as “Non-toxic”.

In the case of `COc1cc(OC)c(C(C#CCCc2ccc(O[Si](C)(C)C(C)(C)C)cc2)CC(=O)c2ccc(OC(C)=O)cc2)c(OC)c1` (centres undefined), the Activity is 20% in series [5] and “Non-toxic” in series [3]. The IC50 worked out at 8 µM in series [1]; 7 µM in series [2]; 11.7 µM in the series on SK-N-SH; 22.1 µM in the series with SK-N-FI; 6.9 µM in series [4].

As for `COc1cc(OC)c(C(C#CCCc2ccc(O[Si](C)(C)C(C)(C)C)cc2)CC(=O)c2ccc(O[Si](C)(C)C(C)(C)C)cc2)c(OC)c1` (centres undefined), the IC50 in series [1] was 19.1 µM; in the series with SK-N-SH, 48.8 µM; in the series on SK-N-FI, over 100 µM.

The term IC50 denotes the concentration needed to halve the response being measured. The low end stands for inhibition by little substance, the high end for a need for much substance.
